Here are results for eleven compounds from PMC5949723 (Journal of Medicinal Chemistry, 2018).

Usually Ki stands for a measure of affinity in units of concentration, obtained from inhibition or displacement. The IC50 is the midpoint of a concentration-inhibition curve.

In test [1] the target is T1, full length TbrPDEB1 (Trypanosoma brucei, UniProt Q8WQX9).
T1 sequence (Q8WQX9 1-930): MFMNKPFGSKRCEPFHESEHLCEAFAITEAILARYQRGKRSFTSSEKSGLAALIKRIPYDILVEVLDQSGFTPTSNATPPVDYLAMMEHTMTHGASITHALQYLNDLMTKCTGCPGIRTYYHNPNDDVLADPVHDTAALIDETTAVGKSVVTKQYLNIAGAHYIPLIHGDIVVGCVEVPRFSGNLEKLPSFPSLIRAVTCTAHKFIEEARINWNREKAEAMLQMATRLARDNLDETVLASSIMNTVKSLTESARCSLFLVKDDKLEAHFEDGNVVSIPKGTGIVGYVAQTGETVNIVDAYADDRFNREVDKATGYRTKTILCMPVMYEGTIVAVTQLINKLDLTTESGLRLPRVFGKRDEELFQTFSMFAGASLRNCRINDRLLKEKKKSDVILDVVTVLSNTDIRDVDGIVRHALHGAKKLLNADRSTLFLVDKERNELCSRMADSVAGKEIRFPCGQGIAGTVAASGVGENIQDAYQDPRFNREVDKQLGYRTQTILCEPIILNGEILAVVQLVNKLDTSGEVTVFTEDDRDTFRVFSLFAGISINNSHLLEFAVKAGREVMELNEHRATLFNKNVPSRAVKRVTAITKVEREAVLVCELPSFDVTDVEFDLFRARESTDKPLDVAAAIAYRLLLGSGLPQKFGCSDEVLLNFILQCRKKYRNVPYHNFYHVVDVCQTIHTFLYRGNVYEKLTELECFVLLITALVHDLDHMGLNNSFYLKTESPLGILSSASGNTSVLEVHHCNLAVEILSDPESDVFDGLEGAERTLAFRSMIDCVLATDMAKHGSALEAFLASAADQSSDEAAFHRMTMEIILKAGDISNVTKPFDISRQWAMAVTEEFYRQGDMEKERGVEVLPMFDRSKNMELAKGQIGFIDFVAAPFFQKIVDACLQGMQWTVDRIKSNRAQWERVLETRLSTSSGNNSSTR
The test can be described thus: Phosphodiesterase activity assay. The format is biochemical. The note with it: for Selectivity, hPDE4B1 (Ki)/TbrPDEB1 (Ki): ratio of Ki values.

Test [2] addresses T2, full length recombinant hPDE4B1 (Homo sapiens, UniProt Q07343). The test can be described thus: Phosphodiesterase activity assay. In kind it is biochemical.
Test [3] has as its system T. brucei bloodstream forms. The test can be described thus: Microscopy and DAPI staining. The note with it: 10 μM. The format is cell-based. The method in brief:
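Lister 427 bloodstream forms in HMI-9 with 10% heat-inactivated FBS, 37 °C, 5% CO2, seeded at 2 × 10^5 cells/mL with 10 μM test compound. Sampled at 0, 6, 12 and 24 h, pelleted at 4 °C, washed in PBS pH 7.4 and spread on slides. DAPI-stained; brightfield and fluorescence imaging scored nuclear and kinetoplast division, cytokinesis and morphology.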

Test [4] concerns intracellular cAMP levels in T. brucei. The test can be described thus: Intracellular cAMP measurements in bloodstream form trypanosomes. The format is cell-based, T. brucei Lister 427. The note with it: 5 h. The method in brief: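 Log-phase bloodstream forms, HMI-9 with 10% heat-inactivated FBS, 37 °C, 5% CO2, set at 2 × 10^6 cells/mL. Dosed 5 h with test compound at 0.1, 0.33, 1, 3.3 or 10 μM (final), 0.3 μM PDE inhibitor positive control, 0.025 μM pentamidine, or no drug. 5 × 10^6 cells pelleted and lysed in 0.1 M HCl on ice 20 min; cAMP assayed in extracts in duplicate. Mean of four determinations ± SEM, Student's t-test, P < 0.05.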

Another test has as its system hPDE4 subtypes. As to conditions: read-out: hPDE4 subtypes IC50; cited from earlier work.
Test [5] concerns the target T2, full length recombinant hPDE4B1. The note with it: read-out: hPDE4B1 IC50; cited from earlier work.
For test [6], the target named is T1, full length TbrPDEB1. The note with it: established hPDE4 inhibitors; cited from earlier work.
In the next test the test system is T. brucei. The note with it: cited from earlier work.
The subject of test [7] is T. brucei cellular PDE activity. The note with it: cited from earlier work.

Some results are limits rather than exact numbers.

T2 sequence (Q07343 whole entry): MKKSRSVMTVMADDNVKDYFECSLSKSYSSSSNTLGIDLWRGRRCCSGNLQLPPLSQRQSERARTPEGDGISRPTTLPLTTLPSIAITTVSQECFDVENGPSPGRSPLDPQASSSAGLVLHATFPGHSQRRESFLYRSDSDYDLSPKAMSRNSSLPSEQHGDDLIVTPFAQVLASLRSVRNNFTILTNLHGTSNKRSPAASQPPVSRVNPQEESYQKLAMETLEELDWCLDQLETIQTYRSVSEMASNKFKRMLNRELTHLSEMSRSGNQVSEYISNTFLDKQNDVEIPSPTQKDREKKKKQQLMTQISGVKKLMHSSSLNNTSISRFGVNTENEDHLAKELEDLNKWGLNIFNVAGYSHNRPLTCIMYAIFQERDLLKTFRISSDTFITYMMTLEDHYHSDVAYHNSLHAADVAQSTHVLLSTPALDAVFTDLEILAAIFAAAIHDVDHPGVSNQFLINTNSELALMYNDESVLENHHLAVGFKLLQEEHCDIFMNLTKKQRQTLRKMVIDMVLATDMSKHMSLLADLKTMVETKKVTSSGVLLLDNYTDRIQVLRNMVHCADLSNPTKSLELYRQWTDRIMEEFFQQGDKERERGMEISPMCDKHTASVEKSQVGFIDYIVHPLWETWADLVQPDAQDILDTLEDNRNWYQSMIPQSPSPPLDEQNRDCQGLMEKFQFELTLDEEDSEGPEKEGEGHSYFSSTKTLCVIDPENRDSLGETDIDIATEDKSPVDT

As to `COc1ccc(C2=NN(C3CCCCCC3)C(=O)C3CC=CCC23)cc1-c1ccc(C(=O)N2CC[C@@H](O)C2)cc1` (mixture of isomers) [compound 21, cis-2-Cycloheptyl-4-(4′-((R)-3-hydroxy-pyrrolidine-1-carbonyl)-6-methoxy-[1,1′-biphenyl]-3-yl)-4a,5,8,8a-tetrahydrophthalazin-1(2H)-one], the “Selectivity, hPDE4B1 (Ki)/TbrPDEB1 (Ki)” value on full length TbrPDEB1 [1] amounted to 9.
Turning to `COc1ccc(C2=NN(C(C)C)C(=O)C3CC=CCC23)cc1-c1ccc(C(=O)N2CC[C@@H](O)C2)cc1` (mixture of isomers) [compound 22, cis-4-(4′-((R)-3-Hydroxypyrrolidine-1-carbonyl)-6-methoxy-[1,1′-biphenyl]-3-yl)-2-isopropyl-4a,5,8,8a-tetrahydrophthalazin-1(2H)-one], the values for the inhibitory constant (Ki) (in test [2]; on full length TbrPDEB1 [1]) were 3160 nM and 200 nM, respectively. The “Selectivity, hPDE4B1 (Ki)/TbrPDEB1 (Ki)” value at full length TbrPDEB1 [1] came to 15.
Take `COc1ccc(C2=NN(C3CCCCCC3)C(=O)C3CC=CCC23)cc1-c1ccc(C(=O)N2CCC[C@@H]2C(N)=O)cc1` (mixture of isomers) [compound 23, (R)-1-(5′-(cis-3-Cycloheptyl-4-oxo-3,4,4a,5,8,8a-hexahydrophthalazin-1-yl)-2′-methoxy-[1,1′-biphenyl]-4-carbonyl)pyrrolidine-2-carboxamide]: the “selectivity for TbrPDEB1 over hPDE4B1” value at full length TbrPDEB1 [1] is given as “more than 10 fold”.
As for `COc1ccc(C2=NN(C(C)C)C(=O)C3CC=CCC23)cc1-c1ccc(C(=O)N2CCC[C@@H]2C(N)=O)cc1` (mixture of isomers) [compound 24, (R)-1-(5′-(cis-3-Isopropyl-4-oxo-3,4,4a,5,8,8a-hexahydrophthalazin-1-yl)-2′-methoxy-[1,1′-biphenyl]-4-carbonyl)pyrrolidine-2-carboxamide], the Ki in test [2] was 10000 nM. For the same compound, at full length TbrPDEB1 [1], the “selectivity for TbrPDEB1 over hPDE4B1” value is on record as “more than 10 fold” and the “Selectivity, hPDE4B1 (Ki)/TbrPDEB1 (Ki)” value came to 18.
As to `COc1ccc(C2=NN(C3CCCCCC3)C(=O)[C@@H]3CC=CC[C@H]23)cc1-c1ccc(C(=O)NCC(N)=O)cc1` (relative stereo) [compound 8, N-(2-Amino-2-oxoethyl)-5′-(cis-3-cycloheptyl-4-oxo-3,4,4a,5,8,8a-hexahydrophthalazin-1-yl)-2′-methoxy-[1,1′-biphenyl]-4-carboxamide], the “cellular phenotype by fluorescence microscopy” value in test [3] (6 h) is “defect in cytokinesis”; in [3] (12 h), “rounded cells with multiple flagella, some of them detached, and at least 4 nuclei”; in test [3] (24 h), “only a few live cells could be detected, all of which were severely misshapen”. The “effect on intracellular cAMP level” value in test [4] (100 nM, P < 0.05) was “small but significant effect”; in test [4] (10 μM, P < 0.001) it was “strong increase of cAMP level”. The Ki was 1000 nM in [2] and 100 nM on full length TbrPDEB1 [1].
Regarding `COc1ccc(C2=NN(C3CCCCCC3)C(=O)[C@@H]3CC=CC[C@H]23)cc1-c1ccc(C(=O)NCC(=O)NCCO)cc1` (relative stereo) [compound 16, 5′-(cis-3-Cycloheptyl-4-oxo-3,4,4a,5,8,8a-hexahydrophthalazin-1-yl)-N-(2-((2-hydroxyethyl)amino)-2-oxoethyl)-2′-methoxy-[1,1′-biphenyl]-4-carboxamide], the “selectivity for TbrPDEB1 over hPDE4B1” value on full length TbrPDEB1 [1] was roughly 8 fold.
On to `COc1ccc(C2=NN(C3CCCCCC3)C(=O)[C@H]3CC=CC[C@@H]23)cc1-c1ccc(C(=O)NCC(N)=O)cc1` [8a, N-(2-Amino-2-oxoethyl)-5′-((4aS,8aR)-3-cycloheptyl-4-oxo-3,4,4a,5,8,8a-hexahydrophthalazin-1-yl)-2′-methoxy-[1,1′-biphenyl]-4-carboxamide], for which, at full length TbrPDEB1 [1] (8a versus 8b), the “fold less potent against TbrPDEB1 than optical isomer 8b” value is reported as 100 fold.
For the compound `COc1ccc(C2=NN(C3CCCCCC3)C(=O)[C@@H]3CC=CC[C@H]23)cc1OCCCCOc1ccc(-c2nnn[nH]2)cc1` [compound 1], the half-inhibitory concentration (IC50) in the test on hPDE4 subtypes is less than 1 nM; in test [5], 0.6 nM. Moreover, the “effect on intracellular cAMP level” value in test [4] (positive control 0.3 μM, compared with 10 μM of 8) is given as “equally effective”.
For `CCOC(=O)c1cnc2c(cnn2CC)c1NN=C(C)C` [etazolate], the “inhibition of the enzyme TbrPDEB1” value at full length TbrPDEB1 [6] is on record as “do not inhibit”. In addition, the “killing of the parasite” value in the test on T. brucei was “do not kill the parasite”. In test [7], the “inhibition of T. brucei cellular PDE activity” value is given as “do not inhibit”.
In the case of `N=C(N)c1ccc(OCCCCCOc2ccc(C(=N)N)cc2)cc1` [pentamidine, reference compound], the “effect on intracellular cAMP level” value in test [4] (negative control, 0.025 μM, versus untreated parasites) is “not statistically different from untreated parasites”.
On to `COc1ccc(C2CNC(=O)C2)cc1OC1CCCC1` (stereo not drawn) [rolipram], for which the “inhibition of the enzyme TbrPDEB1” value at full length TbrPDEB1 [6] was “do not inhibit”. In addition, in the test on T. brucei, the “killing of the parasite” value was “do not kill the parasite”. In addition, the “inhibition of T. brucei cellular PDE activity” value in [7] is reported as “do not inhibit”.
